Data published in ChEMBL document CHEMBL1149224, “Direct superoxide anion scavenging by a highly water-dispersible carotenoid phospholipid evaluated by electron paramagnetic resonance (EPR) spectroscopy” (2004).

Tests used:
Format in all cases: functional
Homo sapiens [1] = organism: Homo sapiens; experiment: Mean percent inhibition of aqueous superoxide anion production in isolated human neutrophil assay at 0.1 mM using ethanol as solvent
Procedure, shortened: (§1)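 Human PMNs from one donor's venous blood were isolated on a Percoll gradient (1.080 g/mL, 400g, 20 min, 20 C), erythrocytes removed by hypotonic lysis, and cells washed in PAG buffer (PIPES pH 7.4, 0.003% HSA, 0.1% glucose). Carotenoid phospholipid isomer mix was taken from a 41.2% EtOH stock (0.4% EtOH final). Cells were preincubated 5 min, then PMA-stimulated. The DEPMPO-OOH adduct (10 mM DEPMPO) was read by X-band EPR, and % inhibition set against the no-compound control.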

Homo sapiens [2] = organism: Homo sapiens; experiment: Mean percent inhibition of aqueous superoxide anion production in isolated human neutrophil assay at 3 mM using water as solvent
Procedure, shortened: (§2)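 The carotenoid phospholipid isomer mix was dispersed in deionized water without heat, detergent or additives. Isolated human PMNs (Percoll gradient, hypotonic erythrocyte lysis, washed in PIPES-HSA-glucose buffer, pH 7.4) were preincubated 5 min with the suspension, then PMA-stimulated. Superoxide was spin-trapped with 10 mM DEPMPO and the DEPMPO-OOH signal measured by X-band EPR. Inhibition is expressed relative to the no-compound control signal.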

Homo sapiens [3] = organism: Homo sapiens; experiment: Mean percent inhibition of aqueous superoxide anion production in isolated human neutrophil assay at 10 mM using water as solvent; procedure, shortened: as §2
Homo sapiens [4] = organism: Homo sapiens; experiment: Mean percent inhibition of aqueous superoxide anion production in isolated human neutrophil assay at 0.5 mM using ethanol as solvent; procedure, shortened: as §1
Homo sapiens [5] = organism: Homo sapiens; experiment: Mean percent inhibition of aqueous superoxide anion production in isolated human neutrophil assay at 0.5 mM using water as solvent; procedure, shortened: as §2
Homo sapiens [6] = organism: Homo sapiens; experiment: Mean percent inhibition of aqueous superoxide anion production in isolated human neutrophil assay at 1 mM using water as solvent; procedure, shortened: as §2
Homo sapiens [7] = organism: Homo sapiens; experiment: Mean percent inhibition of aqueous superoxide anion production in isolated human neutrophil assay at 1 mM using ethanol as solvent; procedure, shortened: as §1
Homo sapiens [8] = organism: Homo sapiens; experiment: Mean percent inhibition of aqueous superoxide anion production in isolated human neutrophil assay at 0.3 mM using ethanol as solvent; procedure, shortened: as §1
Homo sapiens [9] = organism: Homo sapiens; experiment: Mean percent inhibition of aqueous superoxide anion production in isolated human neutrophil assay at 3 mM using ethanol as solvent; procedure, shortened: as §1

SMILES	Mean inhibition (Homo sapiens [1]) [%]	Mean inhibition (Homo sapiens [2]) [%]	Mean inhibition (Homo sapiens [3]) [%]	Mean inhibition (Homo sapiens [4]) [%]	Mean inhibition (Homo sapiens [5]) [%]	Mean inhibition (Homo sapiens [6]) [%]	Mean inhibition (Homo sapiens [7]) [%]	Mean inhibition (Homo sapiens [8]) [%]	Mean inhibition (Homo sapiens [9]) [%]
CC1=C(/C=C/C(C)=C/C=C/C(C)=C/C=C/C=C(C)/C=C/C=C(C)/C=C/C2=C(C)C(=O)C(OC(=O)CCC(=O)[O-])CC2(C)C)C(C)(C)CC(OC(=O)CCC(=O)[O-])C1=O.[Na+].[Na+] (stereo not given) [DISODIUM SALT DISUCCINATE DIESTER OF ASTAXANTHIN]	38								
CC1=C(/C=C/C(C)=C/C=C/C(C)=C/C=C/C=C(C)/C=C/C=C(\C)C(=O)OC(CO)COP(=O)([O-])OCC[N+](C)(C)C)C(C)(C)CCC1.CC1=C(/C=C/C(C)=C/C=C/C(C)=C/C=C/C=C(C)/C=C/C=C(\C)C(=O)OCC(CO)OP(=O)([O-])OCC[N+](C)(C)C)C(C)(C)CCC1.CC1=C(/C=C/C(C)=C/C=C/C(C)=C/C=C/C=C(C)/C=C/C=C(\C)C(=O)OCC(O)COP(=O)([O-])OCC[N+](C)(C)C)C(C)(C)CCC1 (stereo not given)	13.3	51.8	94.3	61.7	18.2	24.6	79.3	31.3	98.7
